The source made the active and inactive calls. The calls are words filed in the database; no cut-off is given here.
System: not listed separately
Experiment: Antitumor activity against human PC3 cells xenografted in athymic nude mouse at 50 mg/kg, ip administered daily for 5 weeks
Assay type: functional
Conditions: PC-3, ip, 840 h, read-out: TGI
For `CC1(C)Oc2cc3oc(=O)ccc3cc2C[C@@H]1OC(=O)/C=C/c1ccc(O)c(O)c1`, the inhibition in vivo at 50 mg/kg was > 80%.

System: not listed separately
Experiment: Inhibition of Wnt/beta-catenin pathway in human HEK293 cells at 20 uM after 15 hrs by TOPflash dual luciferase reporter gene assay
Assay type: cell-based
Conditions: not given
How it was run: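 HEK293 TOPFlash reporter cells were seeded at 15,000 cells/well in duplicate and grown 24 h. Compounds were then added with Wnt3a-conditioned medium from Wnt3a-secreting L cells (0.22-filtered, two harvests combined); controls ran with or without Wnt3a-CM. After 15 h, dual luciferase activity was read as RLU normalized to cell titer, averaged over three experiments. Single-concentration screen at 20 µM.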
With `CC(=O)Oc1cccc(/C=C/C(=O)O[C@H]2Cc3cc4ccc(=O)oc4cc3OC2(C)C)c1OC(C)=O` the inhibition was 89.7%. With `COc1ccc(OC)c(/C=C/C(=O)O[C@H]2Cc3cc4ccc(=O)oc4cc3OC2(C)C)c1` the inhibition was 65.3%. In the case of `CC(=O)Oc1cc(/C=C/C(=O)O[C@H]2Cc3cc4ccc(=O)oc4cc3OC2(C)C)cc(OC(C)=O)c1OC(C)=O`, the inhibition is reported as 67.4%. Molecule `CC(=O)Oc1ccccc1/C=C/C(=O)O[C@H]1Cc2cc3ccc(=O)oc3cc2OC1(C)C` has an inhibition of 95.9%. Work on `CC(=O)Oc1cccc(CCC(=O)O[C@H]2Cc3cc4ccc(=O)oc4cc3OC2(C)C)c1` yielded an inhibition of 27.5%. With `CC1(C)Oc2cc3oc(=O)ccc3cc2C[C@@H]1OC(=O)/C=C/c1cc(O)c(O)c(O)c1` the inhibition was 75.3%. Work on `COc1ccccc1CCC(=O)O[C@H]1Cc2cc3ccc(=O)oc3cc2OC1(C)C` yielded an inhibition of 50.4%. Work on `COc1ccc(CCC(=O)O[C@H]2Cc3cc4ccc(=O)oc4cc3OC2(C)C)cc1` yielded an inhibition of 41.5%. In the case of `CC1(C)Oc2cc3oc(=O)ccc3cc2C[C@@H]1OC(=O)/C=C/c1ccc([N+](=O)[O-])cc1`, the inhibition is reported as 34.3%. `CC(=O)Oc1cccc(/C=C/C(=O)O[C@H]2Cc3cc4ccc(=O)oc4cc3OC2(C)C)c1` showed an inhibition of 97%. Work on `COc1ccccc1/C=C/C(=O)O[C@H]1Cc2cc3ccc(=O)oc3cc2OC1(C)C` yielded an inhibition of 88.3%. In the case of `CC1(C)Oc2cc3oc(=O)ccc3cc2C[C@@H]1OC(=O)/C=C/c1cccc(Br)c1`, the inhibition is reported as 84.8%. With `COc1cccc(/C=C/C(=O)O[C@H]2Cc3cc4ccc(=O)oc4cc3OC2(C)C)c1OC` the inhibition was 57.8%. `COc1cccc(/C=C/C(=O)O[C@H]2Cc3cc4ccc(=O)oc4cc3OC2(C)C)c1` gave an inhibition of 87.5%. Molecule `CC(=O)Oc1ccc(CCC(=O)O[C@H]2Cc3cc4ccc(=O)oc4cc3OC2(C)C)cc1` has an inhibition of 12%. With `COc1cc(OC)c(OC)cc1/C=C/C(=O)O[C@H]1Cc2cc3ccc(=O)oc3cc2OC1(C)C` the inhibition was 59.6%. `COc1ccc(OC)c(CCC(=O)O[C@H]2Cc3cc4ccc(=O)oc4cc3OC2(C)C)c1` showed an inhibition of 19.9%. For `COc1ccc(CCC(=O)O[C@H]2Cc3cc4ccc(=O)oc4cc3OC2(C)C)cc1OC`, the inhibition was 25.1%. Work on `CC(=O)Oc1ccccc1CCC(=O)O[C@H]1Cc2cc3ccc(=O)oc3cc2OC1(C)C` yielded an inhibition of 23.1%. Work on `CC1(C)Oc2cc3oc(=O)ccc3cc2C[C@@H]1OC(=O)CCc1cccc(O)c1O` yielded an inhibition of 81.4%. In the case of `CC1(C)Oc2cc3oc(=O)ccc3cc2C[C@@H]1OC(=O)/C=C/c1ccc(Br)cc1`, the inhibition is reported as 40.1%. In the case of `CC(=O)Oc1ccc(/C=C/C(=O)O[C@H]2Cc3cc4ccc(=O)oc4cc3OC2(C)C)cc1OC(C)=O`, the inhibition is reported as 94%. Molecule `CC1(C)Oc2cc3oc(=O)ccc3cc2C[C@@H]1OC(=O)CCc1ccc(O)cc1` has an inhibition of 32.8%. With `CC(=O)Oc1ccc(/C=C/C(=O)O[C@H]2Cc3cc4ccc(=O)oc4cc3OC2(C)C)cc1` the inhibition was 79.6%. With `CC1(C)Oc2cc3oc(=O)ccc3cc2C[C@@H]1OC(=O)/C=C/c1cccc(O)c1` the inhibition was 93.3%. `CC1(C)Oc2cc3oc(=O)ccc3cc2C[C@@H]1OC(=O)CCc1ccc(O)c(O)c1` gave an inhibition of 68%. In the case of `COc1ccc(CCC(=O)O[C@H]2Cc3cc4ccc(=O)oc4cc3OC2(C)C)c(OC)c1`, the inhibition is reported as 18.8%. `COc1cccc(CCC(=O)O[C@H]2Cc3cc4ccc(=O)oc4cc3OC2(C)C)c1` gave an inhibition of 49.9%. Molecule `CC1(C)Oc2cc3oc(=O)ccc3cc2C[C@@H]1OC(=O)/C=C/c1ccccc1` has an inhibition of 81.1%. In the case of `CC1(C)Oc2cc3oc(=O)ccc3cc2C[C@@H]1OC(=O)CCc1ccccc1`, the inhibition is reported as 10.6%. `CC1(C)Oc2cc3oc(=O)ccc3cc2C[C@@H]1OC(=O)/C=C/c1ccc(O)c(O)c1` gave an inhibition of 99.5%. `CC1(C)Oc2cc3oc(=O)ccc3cc2C[C@@H]1OC(=O)/C=C/c1ccccc1O` gave an inhibition of 94.2%. In the case of `COc1ccc(/C=C/C(=O)O[C@H]2Cc3cc4ccc(=O)oc4cc3OC2(C)C)cc1OC`, the inhibition is reported as 42.3%. `CC1(C)Oc2cc3oc(=O)ccc3cc2C[C@@H]1OC(=O)/C=C/c1cccc(O)c1O` showed an inhibition of 95.7%. Work on `COc1ccc(/C=C/C(=O)O[C@H]2Cc3cc4ccc(=O)oc4cc3OC2(C)C)cc1` yielded an inhibition of 54.8%. With `COc1cccc(CCC(=O)O[C@H]2Cc3cc4ccc(=O)oc4cc3OC2(C)C)c1OC` the inhibition was 13.5%. For `CC1(C)Oc2cc3oc(=O)ccc3cc2C[C@@H]1OC(=O)CCc1ccccc1O`, the inhibition was 10%. For `CC(=O)Oc1cccc(CCC(=O)O[C@H]2Cc3cc4ccc(=O)oc4cc3OC2(C)C)c1OC(C)=O`, the inhibition was 77.7%. `CC1(C)Oc2cc3oc(=O)ccc3cc2C[C@@H]1OC(=O)CCc1cccc(O)c1` gave an inhibition of 42%. Work on `COc1cc(/C=C/C(=O)O[C@H]2Cc3cc4ccc(=O)oc4cc3OC2(C)C)cc(OC)c1OC` yielded an inhibition of 46.9%. With `CC(C)=CC(=O)O[C@H]1Cc2cc3ccc(=O)oc3cc2OC1(C)C` [DECURSIN] the inhibition was 79.4%. With `CC1(C)Oc2cc3oc(=O)ccc3cc2C[C@@H]1OC(=O)/C=C/c1cccc(F)c1` the inhibition was 93.6%. Molecule `CC1(C)Oc2cc3oc(=O)ccc3cc2C[C@@H]1OC(=O)/C=C/c1ccc(O)cc1` has an inhibition of 78.1%. In the case of `COc1ccc(/C=C/C(=O)O[C@H]2Cc3cc4ccc(=O)oc4cc3OC2(C)C)c(OC)c1`, the inhibition is reported as 52.8%. For `CC(=O)Oc1ccc(CCC(=O)O[C@H]2Cc3cc4ccc(=O)oc4cc3OC2(C)C)cc1OC(C)=O`, the inhibition was 46.4%.

Target: T1, Catenin beta-1 (Homo sapiens) (UniProt P35222)
T1 sequence (whole entry): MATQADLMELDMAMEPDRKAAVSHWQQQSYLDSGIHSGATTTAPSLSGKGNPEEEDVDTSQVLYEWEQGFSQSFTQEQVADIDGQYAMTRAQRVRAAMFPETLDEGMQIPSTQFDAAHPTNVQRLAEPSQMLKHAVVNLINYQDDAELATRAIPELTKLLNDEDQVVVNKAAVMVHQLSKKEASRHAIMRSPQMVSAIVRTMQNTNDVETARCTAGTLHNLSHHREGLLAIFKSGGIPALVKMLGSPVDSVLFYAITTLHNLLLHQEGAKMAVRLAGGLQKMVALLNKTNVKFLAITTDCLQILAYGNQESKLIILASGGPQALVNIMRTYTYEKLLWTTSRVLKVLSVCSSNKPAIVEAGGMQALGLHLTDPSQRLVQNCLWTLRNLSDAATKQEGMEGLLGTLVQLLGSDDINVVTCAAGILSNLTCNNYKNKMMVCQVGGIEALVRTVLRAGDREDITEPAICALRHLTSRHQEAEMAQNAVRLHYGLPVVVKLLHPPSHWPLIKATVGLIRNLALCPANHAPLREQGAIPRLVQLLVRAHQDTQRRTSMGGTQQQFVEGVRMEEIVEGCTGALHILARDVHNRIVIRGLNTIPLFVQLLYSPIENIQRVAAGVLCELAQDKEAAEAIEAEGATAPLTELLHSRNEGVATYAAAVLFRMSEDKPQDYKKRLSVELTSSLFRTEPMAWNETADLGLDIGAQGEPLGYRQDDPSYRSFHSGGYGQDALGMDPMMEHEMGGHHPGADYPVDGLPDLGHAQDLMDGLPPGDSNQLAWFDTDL
Experiment: Inhibition of beta-catenin levels in human PC3 cells assessed as downregulation of c-myc levels at 12.5 to 50 uM after 15 hrs by Western blot analysis
Assay type: cell-based
Conditions: PC-3
How it was run: (§1)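 PC3 cells were incubated with vehicle (DMSO) or compound for 15 h. Cell extracts were western blotted with anti-cyclin D1 and anti-myc antibodies, then reprobed with anti-actin as the control, with ECL detection.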
With `CC(=O)Oc1cccc(/C=C/C(=O)O[C@H]2Cc3cc4ccc(=O)oc4cc3OC2(C)C)c1` the inhibition was “Active”.

System: not listed separately
Experiment: Inhibition of Wnt/beta-catenin pathway in human HEK293 cells after 15 hrs by TOPflash dual luciferase reporter gene assay
Assay type: cell-based
Conditions: HEK293, 15 h
In the case of `CC1(C)Oc2cc3oc(=O)ccc3cc2C[C@@H]1OC(=O)/C=C/c1ccc(O)c(O)c1`, the IC50 is reported as 12.3 µM. `CC(C)=CC(=O)O[C@H]1Cc2cc3ccc(=O)oc3cc2OC1(C)C` [DECURSIN] gave an IC50 of 176 µM.

Target: T1, Catenin beta-1 (Homo sapiens)
Experiment: Inhibition of beta-catenin levels in human PC3 cells assessed as downregulation of cyclinD1 levels at 12.5 to 50 uM after 15 hrs by Western blot analysis
Assay type: cell-based
Conditions: PC-3
How it was run: as §1
With `CC(=O)Oc1cccc(/C=C/C(=O)O[C@H]2Cc3cc4ccc(=O)oc4cc3OC2(C)C)c1` the inhibition was “Active”.

System: not listed separately
Experiment: Inhibition of Wnt/beta-catenin pathway in human HEK293 cells assessed as decrease in Wnt3a-CM-induced beta-catenin response transcription after 15 hrs by TOPflash dual luciferase reporter gene assay
Assay type: cell-based
Conditions: HEK293, 15 h
Work on `CC(=O)Oc1cccc(/C=C/C(=O)O[C@H]2Cc3cc4ccc(=O)oc4cc3OC2(C)C)c1` yielded an IC50 of 9.85 µM.

System: not listed separately
Experiment: Cytotoxicity against human PC3 cells assessed as cell viability after 24 to 48 hrs by cell Titer-Glo assay
Assay type: functional, cell-based
Conditions: PC-3
How it was run: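 Androgen-independent PC3 cells in 96-well plates were exposed to varying compound concentrations for 24 h (figure legend) or 48 h (methods note). Viability was measured in triplicate with the CellTiter-Glo luminescent assay.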
`CC(=O)Oc1cccc(/C=C/C(=O)O[C@H]2Cc3cc4ccc(=O)oc4cc3OC2(C)C)c1` gave an IC50 of 8.97 µM.

Target: T1, Catenin beta-1 (Homo sapiens)
Experiment: Downregulation of cytoplasmic beta-catenin levels in human PC3 cells after 15 hrs by Western blot analysis
Assay type: cell-based
Conditions: PC-3
How it was run: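 Cytosolic fractions from PC3 cells (DMEM, 10% FBS) treated with vehicle (DMSO) or compound were western blotted with a β-catenin antibody, then reprobed with anti-actin as the fraction control.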
In the case of `CC(=O)Oc1cccc(/C=C/C(=O)O[C@H]2Cc3cc4ccc(=O)oc4cc3OC2(C)C)c1`, the Activity is reported as “Dose-dependent effect”.

Target: T1, Catenin beta-1 (Homo sapiens)
Experiment: Downregulation of Wnt3a-CM-induced beta-catenin levels in human HEK293 cells at 12.5 to 50 uM after 15 hrs by Western blot analysis
Assay type: cell-based
Conditions: not given
How it was run: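 HEK293 reporter cells were treated with vehicle (DMSO) or compound in the presence of Wnt3a-CM for 15 h. Cytosolic proteins were western blotted with a β-catenin antibody, then reprobed for actin as the fraction control, with HRP secondary and ECL detection.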
For `CC(=O)Oc1cccc(/C=C/C(=O)O[C@H]2Cc3cc4ccc(=O)oc4cc3OC2(C)C)c1`, the Activity was “Active”.

— ChEMBL document CHEMBL3826880, “Synthesis and evaluation of (+)-decursin derivatives as inhibitors of the Wnt/β-catenin pathway” (Bioorg Med Chem Lett, 2016)
